In paper PMC4005002 (Anti-cancer drugs, 2013):
“And” between values parts separate entries of the source, which are not always exact repeats. Identical values can stand only once. Like-named read-outs stand apart in the source and are kept apart here. Each block holds one compound with its values, some of them ahead of it.

Legend:
acetylated H4 = details: phase I study of VPA alone, half of the subjects; cited from earlier work
histone acetylation = details: cited from earlier work
[1] = VPA serum/plasma levels during treatment; assay type: in vivo, human
HDAC activity in PBMC = assay: Histone H4 acetylation in peripheral blood mononuclear cells; assay type: in vivo, human; details: data from subject 6, VPA with Tem
How it was run: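 PBMC isolated on Ficoll and stored at −80 C. Extracts normalized to cell number were run on SDS-PAGE and blotted with rabbit anti-tetra-acetyl H4 (1:2000) and anti-pan-H4 (1:1000). Scanned blots were quantified.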

[2] = system: children and adolescents with refractory solid tumors; assay: Phase I dose escalation of Tem in combination with VPA: toxicity; assay type: in vivo
[3] = system: pediatric patients with recurrent/refractory solid tumors; details: cited from earlier work
[4] = Tem pharmacokinetics in whole blood; assay type: in vivo, human; details: for AUC(0-t): 0 to 24 hours post dose
[5] = cited from earlier work; for median Cmax: children

concentration at 24 h ([1]; human, plasma, oral): 52000 ng/mL | VPA level at grade 2 thrombocytopenia ([1]; one patient, resolved after holding VPA for 3 days): 56 µg/mL | VPA range ([1]; patient 1, Tem 60 mg/m^2): 26–72 (NA) mcg/mL | VPA range ([1]; patient 2, Tem 60 mg/m^2): 78 to 112 µg/mL | VPA range ([1]; patient 3, Tem 60 mg/m^2): <10 to 91 µg/mL | VPA range ([1]; patient 4, Tem 35 mg/m^2): 68 to 108 µg/mL | VPA range ([1]; patient 5, Tem 35 mg/m^2): 13 to 87 µg/mL | VPA range ([1]; patient 6, Tem 35 mg/m^2): 22 to 78 µg/mL | VPA level at the time of maximum symptoms (grade 3 bilateral plantar pain) ([1]; subject #5, beginning of 4th month of treatment): 87 µg/mL
SMILES: CCCC(CCC)C(=O)O [VPA, Valproic Acid]
VPA levels associated with increased acetylated H4 (acetylated H4): 55 to 100 µg/mL | VPA levels needed before acetylation is significantly affected (histone acetylation): greater than 100 mcg/mL | VPA level at time of grade 3 toxicity ([1]; patient 2, Tem 60 mg/m^2): 85 µg/mL and 112 µg/mL | VPA level at time of grade 3 toxicity ([1]; patient 3, Tem 60 mg/m^2): 91 µg/mL | VPA level at time of grade 3 toxicity ([1]; patient 4, Tem 35 mg/m^2): 108 µg/mL | VPA level at time of grade 3 toxicity ([1]; patient 5, Tem 35 mg/m^2): 87 µg/mL | VPA level at time of grade 3 toxicity ([1]; patient 6, Tem 35 mg/m^2): 78 µg/mL | VPA plasma levels required to inhibit HDAC activity in PBMC (HDAC activity in PBMC): > 70 µg/dL | VPA levels with which toxicity seemed to correlate ([2]; Tem plus VPA): > 75 µg/mL | fatigue attributed to VPA ([2]; in vivo): dose-limiting fatigue

SMILES: CO[C@H]1C[C@@H]2CC[C@@H](C)[C@@](O)(O2)C(=O)C(=O)N2CCCC[C@H]2C(=O)O[C@H]([C@H](C)C[C@@H]2CC[C@@H](OC(=O)C(C)(CO)CO)[C@H](OC)C2)CC(=O)[C@H](C)/C=C(\C)[C@@H](O)[C@@H](OC)C(=O)[C@H](C)C[C@H](C)/C=C/C=C/C=C/1C [Tem, Temsirolimus]
MTD of Tem as single agent ([3]; pediatric study): more than 150 mg/m^2 IV/week | MTD of Tem alone ([3]; phase I pediatric study): 150 mg/m^2 | Peak Tem levels, range over patients ([4]; Tem 60 mg/m^2 dose level with VPA, both cycles): 757–1,220 ng/mL | Tmax ([4]; cycle 5, Tem 35 mg/m^2 IV weekly with VPA, median, N = 2): 30 min | Tmax ([4]; human, whole blood, iv, 35 mg/m^2): 39.6 min | AUC(0-t) ([4]; human, whole blood, iv, 35 mg/m^2, AUClast, cycle 1, Tem 35 mg/m^2 IV weekly with VPA, median, N = 3): 7550 ng·h/mL | AUC(0-t) ([4]; human, whole blood, iv, 60 mg/m^2, AUClast, cycle 1, Tem 60 mg/m^2 IV weekly with VPA, median, N = 2): 8330 ng·h/mL | half-life ([4]; human, whole blood, iv, T1/2, cycle 5, Tem 60 mg/m^2 IV weekly with VPA, N = 1): 504 min | tolerable dose of Tem with VPA ([2]; IV weekly with VPA PO TID): 35 mg/m^2/week | MTD of Tem in combination with VPA ([2]; IV weekly, VPA doses dropped using fatigue as endpoint): 35 mg/m2/wk | dose of Tem well tolerated / likely MTD when combined with VPA ([2]; IV weekly, only 3 patients treated at this dose): 35 mg/m^2 | mucositis at the lower dose ([2]; human, in vivo): mucositis limited to grade 1 or 2, with the exception of one subject with grade 3 | median Cmax ([5]; Tem 25 mg/m^2 without VPA): 448 ng/mL | median Cmax ([5]; Tem 75 mg/m^2 without VPA): 442 ng/mL | Peak Tem levels, range ([5]; children who had received 75 mg/m^2 Tem without VPA): 369 to 630 ng/mL
